Activity calls are given as the source filed them. The calls are words filed in the database; no cut-off is given here.
Tests used:
[1] = test system: B16-F10; assay: Cytotoxicity against mouse B16F10 cells at 100 uM after 24 hrs by MTT assay relative to control; type: functional
Procedure, shortened: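 Single-concentration screen in which B16-F10 cells (1 × 10⁵) were exposed to 100 µM compound for 24 h. Viability was read by MTT, with control optical density set as 100%. Three experiments in triplicate, mean ± S.E.M.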

[2] = test system: B16-F10; assay: Induction of apoptosis in mouse B16F10 cells assessed as decrease in total glutathione level up to 100 uM after 24 hrs by glutathione reductase method; type: functional, cell-based
Procedure, shortened: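 About 3 × 10⁵ B16-F10 cells were treated with 0–100 µM compound for 24 h. A mitochondria-enriched fraction was prepared by centrifugation after homogenization in Tris-sucrose buffer and sonication. Total glutathione (GSH + GSSG) was assayed by the glutathione reductase/DTNB/NADPH method in phosphate buffer 100 mM pH 7.4. Absorbance at 412 nm was read every minute for 5 min against a GSH standard curve.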

[3] = test system: B16-F10; assay: Induction of apoptosis in mouse B16F10 cells assessed as decrease in ATP level after 24 hrs by bioluminescent assay; type: functional, cell-based
Procedure, shortened: (§1)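 Intracellular ATP was measured by luciferin–luciferase bioluminescence. About 3 × 10⁵ B16-F10 cells were exposed to 0–100 µM compound for 24 h, pelleted, and extracted with 1.25% trichloroacetic acid on ice for 30 min. Extracts were neutralized with Tris-acetate 1 M pH 7.5 and diluted 4-fold before reading. Three experiments in triplicate.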

[4] = test system: B16-F10; assay: Cytotoxicity against mouse B16F10 cells after 72 hrs by MTT assay; type: functional, cell-based; details: B16-F10, 72 h
Procedure, shortened: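 MTT viability assay on B16-F10 cells seeded at 1 × 10⁴ cells/well. Compounds were dissolved in DMSO (0.1% final) and tested over 0–40 µM for 72 h at 37 °C in triplicate. MTT was added for 3 h and formazan dissolved in acidified isopropanol (HCl 0.04 M). Absorbance read at 540 nm. IC50 taken from concentration–response curves against untreated control.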

[5] = test system: B16-F10; assay: Induction of apoptosis in mouse B16F10 cells assessed as DNA fragmentation at IC50 after 24 hrs by gel electrophoresis; type: functional, cell-based
Procedure, shortened: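 DNA ladder assay: 5 × 10⁵ B16-F10 cells were treated for 24 h with each compound at its cell-viability IC50 (DMSO 0.1% final). DNA was ethanol-precipitated, RNase A-treated at 37 °C for 1 h, run on 1.5% agarose and stained with ethidium bromide.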

[6] = test system: B16-F10; assay: Induction of necrosis in mouse B16F10 cells assessed as alteration in ATP level up to 100 uM after 24 hrs by bioluminescent assay; type: functional, cell-based; procedure, shortened: as §1

COc1ccc(/C=C/C(=O)c2c(OC)cc(OC)c(Br)c2O)cc1
Activity [1]: inactive

COc1cc(O)c(C(=O)/C=C/c2cccc([N+](=O)[O-])c2)c(OC)c1
Activity [1]: inactive

COc1cc(C(=O)/C=C/c2ccc3ccccc3c2)ccc1O
Activity [1]: inactive

O=C(/C=C/c1ccc2ccccc2c1)c1ccccc1O
Activity [1]: inactive

COc1cc(O)c(C(=O)/C=C/c2cccc3ccccc23)c(OC)c1
Activity [1]: inactive

COc1cc(OC)c(C(=O)/C=C/c2ccccc2Cl)c(O)c1Br
Activity [1]: inactive

O=C(/C=C/c1cccc2ccccc12)c1cccc(O)c1
Activity [2]: Active | Activity [3]: Dose-dependent effect | IC50 [4]: 12 µM | Activity [1]: 97.7% | Activity [5]: Active

CCCCOc1ccc(/C=C/C(=O)c2c(OC)cc(OC)c(Br)c2O)cc1
Activity [1]: inactive

COc1cc(O)c(C(=O)/C=C/c2cccc(Cl)c2)c(OC)c1
Activity [1]: inactive

COc1cc(OC)c(C(=O)/C=C/c2c(OC)cccc2OC)c(O)c1Br
Activity [1]: inactive

COc1cc(OC)c(C(=O)/C=C/c2ccc([N+](=O)[O-])cc2)c(O)c1Br
Activity [1]: inactive

COc1cc(OC)c(C(=O)/C=C/c2ccccc2C(=O)O)c(O)c1Br
Activity [6]: inactive | IC50 [4]: 30 µM | Activity [1]: 50% | Activity [5]: inactive

O=C(/C=C/c1cccc2ccccc12)c1ccccc1O
Activity [2]: Active | Activity [3]: Dose-dependent effect | IC50 [4]: 17 µM | Activity [1]: 75.2% | Activity [5]: Active
